For test [1], the system named is Potassium-transporting ATPase (Canis familiaris). The test is described as follows: Percent inhibition of gastric proton-pump enzyme H+/K+ ATPase was determined at 50 uM. The conditions noted are these: Canis lupus familiaris, Stomach.
For test [2], the system named is Rattus norvegicus. The test is described as follows: Gastric antisecretory activity against gastric secretion in the pylorus-ligated rat at a dose of 26 mg/Kg. Format: functional, Stomach. A digest of the protocol: (§1)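 Conscious rats, pylorus ligated under ether anesthesia; drug or vehicle injected into the duodenum. Killed 2 h after surgery. Stomach contents centrifuged, then titrated to pH 7.0 for acid output (uEq/h per 100 g body weight). Inhibition calculated versus vehicle-treated rats. Means ± SE of 5-10 animals; Student's t test, p < 0.05.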

For test [3], the target named is Potassium-transporting ATPase (Canis familiaris). The test is described as follows: Inhibitory activity against dog gastric proton-pump enzyme H+/K+ ATPase.
In test [4] the target is Dog Kidney Na+, K+-ATPase (Canis lupus familiaris, UniProt P50997). The test is described as follows: Tested against canine renal Na+/K+ ATPase.
For test [5], the system named is Potassium-transporting ATPase (Canis familiaris). The test is described as follows: Percent inhibition of gastric proton-pump enzyme H+/K+ ATPase was determined at 10 uM. The conditions noted are these: Canis lupus familiaris, Stomach.
In test [6] the target is Potassium-transporting ATPase (Canis familiaris). The test is described as follows: Inhibitory activity of gastric proton-pump enzyme H+/K+ ATPase was determined at 50 uM.
In test [7] the test system is Rattus norvegicus. The test is described as follows: Gastric antisecretory activity against gastric secretion in the pylorus-ligated rat at a dose of 30 mg/Kg. Format: functional, Stomach. The procedure, abridged:
as §1

The subject of test [8] is Rattus norvegicus. The test is described as follows: Gastric antisecretory activity against gastric secretion in the pylorus-ligated rat at a dose of 60 mg/Kg. Format: functional, Stomach. The procedure, abridged: as §1
Test [9] deals with Rattus norvegicus. The test is described as follows: Gastric antisecretory activity against gastric secretion in the pylorus-ligated rat at a dose of 10 mg/Kg. Format: functional, Stomach. A digest of the protocol:
as §1

The subject of the next test is Canis familiaris. The test is described as follows: Antisecretory activity in Heidenhain pouch dog model at 2 mg/kg, iv. It counts as functional, organism-based. On the set-up: dose 2 mg/kg. The conditions noted are these: Canis lupus familiaris. A digest of the protocol:
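Heidenhain pouch dogs on pentagastrin infusion; drug or vehicle given iv at 2 mg/kg, 90 min after the infusion started. Gastric juice collected at 30-min intervals, ten collections per dog. Acid titrated to pH 7.4 with 0.1 N NaOH. Effect = lowest acid output after drug versus mean output immediately before drug.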

The target of test [10] is Potassium-transporting ATPase (Canis familiaris). The test is described as follows: The compound was tested in vitro for inhibition of gastric proton-pump enzyme H+/K+ ATPase.
Test [11] relates to Rattus norvegicus. The test is described as follows: Gastric antisecretory activity against gastric secretion in the pylorus-ligated rat at a dose of 60 mg/kg. It counts as functional, Stomach. A digest of the protocol: as §1
The species entered for test [12] is Rattus norvegicus. The test is described as follows: Antisecretory activity in a pylorus-ligated rat model.
Test [13] relates to Rattus norvegicus. The test is described as follows: Gastric antisecretory activity against gastric secretion in the pylorus-ligated rat at a dose of 33 mg/Kg. Format: functional, Stomach. A digest of the protocol: as §1

Consider 21 molecules from ChEMBL document CHEMBL1125091, “Antiulcer agents. 4-substituted 2-guanidinothiazoles: reversible, competitive, and selective inhibitors of gastric H+,K(+)-ATPase” (J Med Chem, 1990).

Molecules are shown by their SMILES. Calls of active or inactive are those of the source. No cut-off for these calls is given here.

Usually inhibition stands for the relative decrease from the control value, in per cent. The term IC50 denotes the concentration needed to halve the response being measured. Regarding `Cc1cc(-c2csc(N=C(N)N)n2)c[nH]1`, in test [1], the inhibition was 70%. The Activity in the test with Rattus norvegicus [2] is 50%. Besides, the figures for the IC50 in [3] and in test [4] were 25 µM and over 100 µM, respectively.
For the molecule `Cc1cccc2c(-c3csc(N=C(N)N)n3)c[nH]c12`, in test [5], the inhibition worked out at 55%. The molecule further gave an IC50 in test [3] of 7.6 µM.
In [6], `CC(=O)Oc1ccc(-c2csc(N=C(N)N)n2)cc1OC(C)=O.Cl` returned an IC50 of 27 µM. Further, the Activity with Rattus norvegicus [7] was 15%.
For the molecule `Cc1[nH]c2ccccc2c1-c1nc(N=C(N)N)sc1C.Cl`, the Activity in the test with Rattus norvegicus [8] stood at 78%; in the test with Rattus norvegicus [9] it was 51%. For the same molecule, in [6], the IC50 came out at 6.2 µM. Besides, in the test with Canis familiaris, the outcome was inactive.
Take `CC(=O)Oc1ccc(-c2csc(NC(=N)NCc3ccccc3)n2)cc1OC(C)=O.Cl`: the IC50 in test [6] was over 50 µM. Moreover, the Activity with Rattus norvegicus [7] is given as -1%.
As to `Cl.N=C(NCc1ccccc1)Nc1nc(-c2c[nH]c3ccc(Br)cc23)cs1`, the Activity with Rattus norvegicus [8] came to 52%. The inhibition in test [1] was 105%. Also, 0.7 µM corresponded to half-maximal inhibition in test [3] (IC50).
In the case of `Cl.N=C(N)Nc1nc(-c2c[nH]c3ccc(Cl)cc23)cs1`, the IC50 in test [10] and in test [3] was 1.8 µM in each case. Further, in the test with Rattus norvegicus [8], the Activity came out at 22%. Also, in test [1], the inhibition stood at 89%.
Regarding `Cc1sc(NC(=N)NCc2ccccc2)nc1-c1c[nH]c2ccc(Cl)cc12`, the Activity with Rattus norvegicus [8] is -59%. For the same molecule, the inhibition in test [1] was found to be 101%.
Take `Cc1cc(-c2nc(N=C(N)N)sc2C)c[nH]1`: the Activity in the test on Rattus norvegicus [11] is given as 36%. The IC50 in [10] stood at 1 µM; in test [3], 1.2 µM. Also, the inhibition in test [1] was found to be 100%.
For `Cc1[nH]c2ccccc2c1-c1nc(NC(=N)NCc2ccccc2)sc1C.Cl`, the figures for the Activity with Rattus norvegicus [8] and in the test on Rattus norvegicus [7] were 69% and 47%, respectively. Also, in test [6], inhibition was half-maximal at 5.3 µM (IC50).
`Cc1[nH]ccc1-c1nc(N=C(N)N)sc1C.Cl`: the IC50 was determined as 1 µM in [10] and 1.3 µM in test [3]. The Activity in the test on Rattus norvegicus [8] is 46%. In test [1], the inhibition was found to be 102%.
In the case of `Cl.N/C(=N\Cc1ccccc1)Nc1nc(-c2ccc(O)c(O)c2)cs1`, the inhibition in test [1] worked out at 111%. The molecule further gave an IC50 in [3] of 0.3 µM. In addition, the Activity in the test with Rattus norvegicus [7] was 2.5%.
As usually defined, the ED50 is the midpoint of the dose-response relation. In turn, `CN/C(=N\CCSCc1nc[nH]c1C)NC#N` [CIMETIDINE] gave an ED50 in the test filed under Rattus norvegicus [12] of 11 mg/kg.
Consider `Br.COc1ccc(-c2csc(N=C(N)N)n2)cc1`, for which the results for the Activity in the test on Rattus norvegicus [8], with Rattus norvegicus [9] and in the test on Rattus norvegicus [7] were 87%, 27% and 26%, respectively.
`N=C(N)Nc1nc2c(s1)CCc1ccccc1-2` gave an IC50 in test [6] of 21 µM.
Take `Cc1ccc(-c2csc(N=C(N)N)n2)[nH]1.O=C(O)/C=C\C(=O)O`: the inhibition in [1] is 76%. The same molecule showed a half-maximal inhibitory concentration (IC50) in test [3] of 45 µM. The Activity in the test on Rattus norvegicus [13] is 50%.
As for `Cc1[nH]ccc1-c1csc(NC(=N)NCc2ccccc2)n1.O=C(O)/C=C\C(=O)O`, the inhibition in test [1] was 93%. Also, in test [3], the IC50 was determined as 6 µM. Besides, the Activity with Rattus norvegicus [7] was determined as 60%.
In the case of `COc1ccc2[nH]cc(-c3csc(NC(=N)NCc4ccccc4)n3)c2c1.Cl`, the Activity with Rattus norvegicus [8] was 48%. The inhibition in test [1] is 95%. For the same molecule, it took 4.3 µM to reach half-maximal inhibition in [3] (IC50).
Taken in the same sequence, the figures for `Cl.N=C(N)Nc1nc(-c2ccc(O)c(O)c2)cs1` were -149%, 100% and 1.5 µM.
With `Cc1ccc2c(-c3csc(N=C(N)N)n3)c[nH]c2c1.Cl`, the Activity in the test on Rattus norvegicus [8] is reported as 42%. For the same molecule, in [1], the inhibition is 64%.
With `Cl.N=C(N)Nc1nc(-c2c[nH]c3ccc(Br)cc23)cs1`, the inhibition in [5] was determined as 90%. Moreover, the Activity in the test on Rattus norvegicus [8] is -43%. Moreover, the IC50 in [3] was 0.96 µM.
